Reference: ChEMBL document CHEMBL4038306, “Development of an Aryloxazole Class of Hepatitis C Virus Inhibitors Targeting the Entry Stage of the Viral Replication Cycle” (J Med Chem, 2017)

Columns and labels:
[1] = Ratio of AUClast in CD-1 mouse liver to plasma at 0.1 mg/kg, ip administered as single dose after […]; type: ADME, organism-based; conditions: read-out: Ratio AUC
[2] = Tmax in CD-1 mouse liver at 0.1 mg/kg, ip administered as single dose after 24 hrs by UPLC-MS/MS method; type: ADME, organism-based
Outline: (§1)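 Adult male CD-1 mice (25–39 g), one i.p. dose of 0.1, 1 or 10 mg/kg. […] Drug levels measured by UPLC–MS/MS and reported as means ± SEM. […] Serum ALT was also monitored.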

[3] = Drug uptake in CD-1 mouse liver at 0.1 mg/kg, ip administered as single dose after 5 mins by UPLC-MS/MS method; type: ADME, organism-based; conditions: read-out: Drug uptake; outline: as §1
[4] = Cmax in CD-1 mouse plasma at 1 mg/kg, ip administered as single dose after 24 hrs by UPLC-MS/MS method; type: ADME, organism-based; set-up: dose 1 mg/kg, route intraperitoneal; outline: as §1
[5] = Drug uptake in CD-1 mouse liver at 1 mg/kg, ip administered as single dose after 24 hrs by UPLC-MS/MS method; type: ADME, organism-based; conditions: read-out: Drug uptake; outline: as §1
[6] = Tmax in CD-1 mouse plasma at 10 mg/kg, ip administered as single dose after 24 hrs by UPLC-MS/MS method; type: ADME, organism-based; outline: as §1
[7] = Ratio of AUClast in CD-1 mouse liver to plasma at 1 mg/kg, ip administered as single dose after 24 hrs; type: ADME, organism-based; conditions: read-out: Ratio AUC
Outline: (§2)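 Adult male CD-1 mice (25–39 g), n = 3 per sampling time point, given one i.p. dose (0.1, 1 or 10 mg/kg). Plasma and liver levels measured by UPLC–MS/MS. […] Serum ALT was monitored alongside.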

[8] = AUClast in CD-1 mouse liver at 0.1 mg/kg, ip administered as single dose after […] by UPLC-MS/MS method; type: ADME, organism-based
[9] = Ratio of Cmax in CD-1 mouse liver to plasma at 1 mg/kg, ip administered as single dose after 24 hrs; type: ADME, organism-based
Outline: (§3)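 Adult male CD-1 mice (25–39 g) received one intraperitoneal dose. Plasma and liver were sampled at set time points, n = 3 mice per time point. Compound levels were measured by UPLC–MS/MS.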

[10] = AUClast in CD-1 mouse plasma at 1 mg/kg, ip administered as single dose after 24 hrs by UPLC-MS/MS method; type: ADME, organism-based; outline: as §1
[11] = AUClast in CD-1 mouse plasma at 0.1 mg/kg, ip administered as single dose after 24 hrs by UPLC-MS/MS method; type: ADME, organism-based; outline: as §1
[12] = Tmax in CD-1 mouse plasma at 1 mg/kg, ip administered as single dose after 24 hrs by UPLC-MS/MS method; type: ADME, organism-based; outline: as §1
[13] = Ratio of Cmax in CD-1 mouse liver to plasma at 10 mg/kg, ip administered as single dose after 24 hrs; type: ADME, organism-based; outline: as §3
[14] = Ratio of AUClast in CD1 mouse liver to plasma at 10 mg/kg, ip administered as single dose after 24 hrs; type: ADME, organism-based; conditions: CD-1, mouse, read-out: Ratio AUC; outline: as §2
[15] = Ratio of AUClast in CD-1 mouse liver to plasma at 0.1 mg/kg, ip administered as single dose after 24 hrs; type: ADME, organism-based; conditions: read-out: Ratio AUC; outline: as §2
[16] = Ratio of Cmax in CD-1 mouse liver to plasma at 0.1 mg/kg, ip administered as single dose after 24 hrs; type: ADME, organism-based; outline: as §3
[17] = Tmax in CD-1 mouse liver at 10 mg/kg, ip administered as single dose after 24 hrs by UPLC-MS/MS method; type: ADME, organism-based; outline: as §1
[18] = AUClast in CD-1 mouse plasma at 10 mg/kg, ip administered as single dose after 24 hrs by UPLC-MS/MS method; type: ADME, organism-based; outline: as §1
[19] = Cmax in CD-1 mouse liver at 0.1 mg/kg, ip administered as single dose after 24 hrs by UPLC-MS/MS method; type: ADME, organism-based; set-up: dose 0.1 mg/kg, route intraperitoneal; outline: as §1
[20] = Cmax in CD-1 mouse liver at 10 mg/kg, ip administered as single dose after 24 hrs by UPLC-MS/MS method; type: ADME, organism-based; set-up: dose 10 mg/kg, route intraperitoneal; outline: as §1
[21] = Ratio of AUC (infinity) in CD-1 mouse liver to plasma at 0.1 mg/kg, ip administered as single dose after […]; type: ADME, organism-based; conditions: read-out: Ratio AUC
[22] = Cmax in CD-1 mouse plasma at 0.1 mg/kg, ip administered as single dose after 24 hrs by UPLC-MS/MS method; type: ADME, organism-based; set-up: dose 0.1 mg/kg, route intraperitoneal; outline: as §1
Plasma [23] = assay: Cmax in CD-1 mouse plasma at 0.1 mg/kg, ip administered as single dose after […] by UPLC-MS/MS method; type: ADME, organism-based; set-up: dose 0.1 mg/kg, route intraperitoneal; conditions: in vivo
[24] = Cmax in CD-1 mouse plasma at 10 mg/kg, ip administered as single dose after 24 hrs by UPLC-MS/MS method; type: ADME, organism-based; set-up: dose 10 mg/kg, route intraperitoneal; outline: as §1
[25] = Cmax in CD-1 mouse liver at 0.1 mg/kg, ip administered as single dose after […] by UPLC-MS/MS method; type: ADME, organism-based; set-up: dose 0.1 mg/kg, route intraperitoneal
[26] = Permeability of the compound by PAMPA; type: physicochemical; conditions: read-out: permeability
Outline: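 Passive diffusion measured by stirred double-sink PAMPA; permeability expressed in 10⁻⁶ cm/s.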

[27] = AUClast in CD-1 mouse liver at 0.1 mg/kg, ip administered as single dose after 24 hrs by UPLC-MS/MS method; type: ADME, organism-based; outline: as §1
[28] = AUClast in CD-1 mouse plasma at 0.1 mg/kg, ip administered as single dose after […] by UPLC-MS/MS method; type: ADME, organism-based
[29] = Tmax in CD-1 mouse liver at 1 mg/kg, ip administered as single dose after 24 hrs by UPLC-MS/MS method; type: ADME, organism-based; outline: as §1
Plasma [30] = assay: Tmax in CD-1 mouse plasma at 0.1 mg/kg, ip administered as single dose after […] by UPLC-MS/MS method; type: ADME, organism-based; conditions: in vivo
[31] = Cmax in CD-1 mouse liver at 1 mg/kg, ip administered as single dose after 24 hrs by UPLC-MS/MS method; type: ADME, organism-based; set-up: dose 1 mg/kg, route intraperitoneal; outline: as §1
[32] = Tmax in CD-1 mouse plasma at 0.1 mg/kg, ip administered as single dose after 24 hrs by UPLC-MS/MS method; type: ADME, organism-based; outline: as §1
[33] = Tmax in CD-1 mouse liver at 0.1 mg/kg, ip administered as single dose after […] by UPLC-MS/MS method; type: ADME, organism-based
Plasma [34] = assay: AUC (infinity) in CD-1 mouse plasma at 0.1 mg/kg, ip administered as single dose after […] by UPLC-MS/MS method; type: ADME, organism-based; set-up: dose 0.1 mg/kg, time infinity, route intraperitoneal; conditions: in vivo
[35] = AUClast in CD-1 mouse liver at 10 mg/kg, ip administered as single dose after 24 hrs by UPLC-MS/MS method; type: ADME, organism-based; outline: as §1
[36] = AUClast in CD-1 mouse liver at 1 mg/kg, ip administered as single dose after 24 hrs by UPLC-MS/MS method; type: ADME, organism-based; outline: as §1
[37] = Ratio of Cmax in CD-1 mouse liver to plasma at 0.1 mg/kg, ip administered as single dose after […]; type: ADME, organism-based; conditions: liver and plasma

Cc1oc(-c2ccc(Cl)c(Cl)c2)nc1CN1CCC(C(=O)NCCCN2C[C@H](C)C[C@H](C)C2)CC1
Kp at […] [1]: 448
Tmax [2]: 7 h
concentration at 5 min [3]: 390 nM
Cmax [4]: 146 nM
concentration at 24 h [5]: 3330 to 9820 nM
Tmax [6]: 4.98 min
Kp at 24 h [7]: 224
AUC(0-t) at […] [8]: 52.3 µM·h
Kp at 24 h [9]: 67
AUC(0-t) at 24 h [10]: 0.88 µM·h
AUC(0-t) at 24 h [11]: 0.0494 µM·h
Tmax [12]: 0.25 h
Kp at 24 h [13]: 7
Kp at 24 h [14]: 41
Kp at 24 h [15]: 399
Kp at 24 h [16]: 126
Tmax [17]: 7 h
AUC(0-t) at 24 h [18]: 17.6 µM·h
Cmax [19]: 1110 nM
Cmax [20]: 34500 nM
Kp at […] [21]: 510
Cmax [22]: 8.76 nM
Cmax (Plasma [23]): 8.76 nM
Cmax [24]: 4740 nM
Cmax at […] [25]: 1110 nM
Papp [26]: 522 ×10⁻⁶ cm/s
AUC(0-t) at 24 h [27]: 19.7 µM·h
AUC(0-t) at […] [28]: 0.117 µM·h
Tmax [29]: 4 h
Tmax (Plasma [30]): 4.98 min
Cmax [31]: 9820 nM
Tmax [32]: 4.98 min
Tmax at […] [33]: 7 h
AUC (Plasma [34]): 0.0639 µM·h
AUC(0-t) at 24 h [35]: 719 µM·h
AUC(0-t) at 24 h [36]: 197 µM·h
Kp at […] [37]: 126
